What all share (type): functional
Experiment [1] in a line: Total radioactivity after 10 min irradiation at 360 nm. In outline:
(§1)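 Alternating poly(dA-dT)·poly(dA-dT), 1 mg (1.5 µmol base pairs) in 1 mL 10 mM Tris pH 7.2, with 0.3 µmol tritiated psoralen added in 95% EtOH. Irradiated 10 min at 10 °C. Polymer ethanol-reprecipitated, then digested sequentially with DNase II (pH 5, 37 °C), phosphodiesterase II (pH 7) and alkaline phosphatase (pH 7.8-8.0). Adducts resolved by reverse-phase HPLC (water-methanol gradient, pH 2.2 phosphate), with A254 and ³H scintillation counting.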

A short description of experiment [2]: Furan monoadduct and diadduct distribution (products resulting from photoaddition with the nucleic acid poly (dA-dT)) after 10 min irradiation at 360 nm. In short, it runs like this: as §1
Experiment [3] in a line: Pyrone monoadduct distribution (product resulting from photoaddition with the nucleic acid poly (dA-dT)) after 10 min irradiation at 360 nm. In outline:
as §1

A short description of experiment [4]: Total radioactivity (pyrone monoadduct, furan monoadduct and diadduct resulting from photoaddition with the nucleic acid poly (dA-dT)) after 10 min irradiation at 360 nm. In short, it runs like this: as §1

As to `COc1c2oc(C)cc2cc2ccc(=O)oc12`, the Radioactivity in experiment [1] is 90%; in experiment [2] it was 73%; in experiment [3] it was 17%.

Consider `COc1c2occc2cc2ccc(=O)oc12`, for which the Radioactivity in experiment [2] is 75%; in experiment [3], 19%; in experiment [4] it was 94%.

As for `COc1c2oc(C)cc2cc2c(C)cc(=O)oc12`, the Radioactivity in experiment [1] stood at 96%; in experiment [2], 94%; in experiment [3], 2%.

In the case of `COc1c2occc2cc2c(C)cc(=O)oc12`, the values for the Radioactivity in experiment [1], in experiment [2] and in experiment [3] were 96%, 94% and 2%, respectively.

The values are drawn from ChEMBL document CHEMBL1122638, “8-Methoxypsoralen-nucleic acid photoreaction. Effect of methyl substitution on pyrone vs. furan photoaddition” (J Med Chem, 1984).
